Measured values from ChEMBL document CHEMBL3085754, “Clicking 3'-azidothymidine into novel potent inhibitors of human immunodeficiency virus” (J Med Chem, 2013).
Active and inactive are the calls of the source. The calls are words filed in the database; no cut-off is given here.

What was measured:
[1] = system: Human immunodeficiency virus 1; test: Antiviral activity against Human immunodeficiency virus 1 3B infected in human CEM-SS cells assessed as inhibition of virus-induced cytopathic effect at 10 uM after 6 days by MTS assay relative to control; format: functional; conditions: 144 h
CEM-SS [2] = test: Cytotoxicity against human CEM-SS cells assessed as cell viability at 10 uM after 6 days by MTS assay relative to control; format: cell-based; conditions: 144 h
[3] = system: Human immunodeficiency virus 1; test: Antiviral activity against wild type Human immunodeficiency virus 1 expressing p24 infected in human HeLa P4/R5 cells up to 10 uM preincubated for 16 hrs prior to virus infection measured after 48 hrs by beta-galactosidase-based single replication cycle assay; format: functional, organism-based
Procedure, shortened: (§1)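 P4R5 indicator cells express CD4, CXCR4, CCR5 and an HIV LTR-driven β-galactosidase reporter, and were kept in DMEM/10% FBS with puromycin. Cells were seeded at 5×10^3 per well and exposed to varying drug concentrations for 16 h. They were then inoculated with 25 ng HIV-1 p24 per well. Infection was quantified 48 h post-infection by fluorescence-based β-galactosidase detection.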

[4] = Therapeutic index, ratio of CC50 for human CEM-SS cells to EC50 for Human immunodeficiency virus 1 3B; format: cell-based; conditions: read-out: Ratio CC50/EC50
CEM-SS [5] = test: Cytotoxicity against human CEM-SS cells assessed as cell viability after 6 days by MTS assay; format: cell-based; conditions: cem-ss, 144 h
[6] = system: Human immunodeficiency virus 1; test: Antiviral activity against NNRTI-resistant Human immunodeficiency virus 1; format: functional, organism-based
[7] = system: Human immunodeficiency virus 1; test: Antiviral activity against wild type Human immunodeficiency virus 1 expressing p24 infected in human HeLa P4/R5 cells preincubated for 16 hrs prior to virus infection measured after 48 hrs by beta-galactosidase-based single replication cycle assay; format: functional, organism-based; conditions: Human immunodeficiency virus 1, P4/R5; procedure, shortened: as §1
[8] = system: Human immunodeficiency virus 1; test: Ratio of EC50 for NNRTI-resistant Human immunodeficiency virus 1 to EC50 for wild type Human immunodeficiency virus 1 expressing p24; format: functional
[9] = system: Human immunodeficiency virus 1; test: Antiviral activity against Human immunodeficiency virus 1 3B infected in human CEM-SS cells assessed as inhibition of virus-induced cytopathic effect after 6 days by MTS assay; format: functional, organism-based; conditions: 144 h
[10] = molecular target: Human immunodeficiency virus type 1 reverse transcriptase (Human immunodeficiency virus 1) (UniProt Q72547); test: Binding affinity to HIV1 reverse transcriptase assessed as compound incorporation into DNA by primer extension assay
[11] = molecular target: Human immunodeficiency virus type 1 reverse transcriptase (Human immunodeficiency virus 1, UniProt Q72547); test: Inhibition of HIV1 reverse transcriptase-mediated [H3]TTP incorporation into poly(rA)-oligo(dT)16 DNA preincubated for 5 mins prior to primer/template and substrate addition by liquid scintillation spectrometric analysis
Procedure, shortened: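 10 nM wt HIV-1 RT preincubated 5 min with inhibitor in DMSO (1% final), then 40 nM poly(rA)-oligo(dT)16 and 10 μM [3H]TTP added. Buffer 50 mM Tris-HCl pH 8.0, 60 mM KCl, 10 mM MgCl2; 20 min at 37°C. Quenched with cold 10% TCA/20 mM pyrophosphate, glass-fibre filtered, washed with TCA and ethanol, incorporation counted by liquid scintillation.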

| SMILES | inhibition at 10 µM [1] [%] | Activity (CEM-SS [2]) [%] | also measured |
| --- | --- | --- | --- |
| Cc1cn([C@H]2C[C@H](n3cc(C4(O)c5ccccc5-c5ccccc54)nn3)[C@@H](CO)O2)c(=O)[nH]c1=O | 11 | 100 | – |
| Cc1cn([C@H]2C[C@H](n3nncc3-c3ccnc4ccccc34)[C@@H](CO)O2)c(=O)[nH]c1=O | 74 | 94 | – |
| Cc1cn([C@H]2C[C@H](n3nncc3-c3ccc4[nH]ccc4c3)[C@@H](CO)O2)c(=O)[nH]c1=O | 12 | 82 | – |
| COC(=O)C(Cc1ccc(OCc2cnnn2[C@H]2C[C@H](n3cc(C)c(=O)[nH]c3=O)O[C@@H]2CO)cc1)NC(=O)OC(C)(C)C (stereo not given in full) | 17 | 90 | – |
| Cc1cn([C@H]2C[C@H](n3cc(-c4ccccc4)nn3)[C@@H](CO)O2)c(=O)[nH]c1=O | 24 | 100 | – |
| Cc1cn([C@H]2C[C@H](n3nncc3-c3ccc4ccccc4c3)[C@@H](CO)O2)c(=O)[nH]c1=O | 37 | 100 | – |
| Cc1cn([C@H]2C[C@H](n3nncc3-c3ccc(Oc4ccccc4)cc3)[C@@H](CO)O2)c(=O)[nH]c1=O | 67 | 97 | Activity [3]: inactive |
| Cc1cn([C@H]2C[C@H](n3cc(C4CC4)nn3)[C@@H](CO)O2)c(=O)[nH]c1=O | 1 | 100 | – |
| Cc1cn([C@H]2C[C@H](n3cc(CO)nn3)[C@@H](CO)O2)c(=O)[nH]c1=O | 5 | 100 | – |
| Cc1cn([C@H]2C[C@H](n3cc(COc4ccccc4)nn3)[C@@H](CO)O2)c(=O)[nH]c1=O | 7 | 85 | – |
| Cc1cn([C@H]2C[C@H](n3nncc3-c3ccccc3)[C@@H](CO)O2)c(=O)[nH]c1=O | 44 | 100 | – |
| Cc1cn([C@H]2C[C@H](n3cc(-c4ccc(Cl)cc4)nn3)[C@@H](CO)O2)c(=O)[nH]c1=O | 0 | 100 | – |
| Cc1cn([C@H]2C[C@H](n3nncc3COc3ccc4ccccc4c3)[C@@H](CO)O2)c(=O)[nH]c1=O | 88 | 95 | selectivity ratio [4]: 37; CC50 (CEM-SS [5]): 70 µM; EC50 [6]: 2.4 µM; EC50 [7]: > 5 µM; Ratio EC50 [8]: <0.5; EC50 [9]: 1.9 µM |
| Cc1cn([C@H]2C[C@H](N=[N+]=[N-])[C@@H](COP(=O)(O)OP(=O)(O)OP(=O)(O)O)O2)c(=O)[nH]c1=O | – | – | Activity [10]: Active |
| Cc1cn([C@H]2C[C@H](n3cc(-c4ccc5[nH]ccc5c4)nn3)[C@@H](CO)O2)c(=O)[nH]c1=O | 35 | 100 | – |
| Cc1cn([C@H]2C[C@H](n3nncc3-c3cc4ccccc4c4ccccc34)[C@@H](CO)O2)c(=O)[nH]c1=O | 100 | 100 | selectivity ratio [4]: 210; CC50 (CEM-SS [5]): 21 µM; EC50 [7]: > 5 µM; EC50 [9]: 0.1 µM |
| Cc1cn([C@H]2C[C@H](n3nncc3C3CCCCC3)[C@@H](CO)O2)c(=O)[nH]c1=O | 43 | 88 | Activity [3]: inactive |
| Cc1cn([C@H]2C[C@H](n3cc(C4CCCCC4)nn3)[C@@H](CO)O2)c(=O)[nH]c1=O | 0 | 100 | – |
| COc1ccc2cc(-c3cnnn3[C@H]3C[C@H](n4cc(C)c(=O)[nH]c4=O)O[C@@H]3CO)ccc2c1 | 43 | 100 | EC50 [6]: 1.8 µM; EC50 [7]: 4.1 µM; Ratio EC50 [8]: 0.4 |
| Cc1cn([C@H]2C[C@H](n3cc(-c4ccc(Oc5ccccc5)cc4)nn3)[C@@H](CO)O2)c(=O)[nH]c1=O | 0 | 100 | – |
| Cc1cn([C@H]2C[C@H](n3cc(-c4ccc(Cl)c(Cl)c4)nn3)[C@@H](CO)O2)c(=O)[nH]c1=O | 6 | 100 | – |
| Cc1cn([C@H]2C[C@H](n3nncc3C3(O)c4ccccc4-c4ccccc43)[C@@H](CO)O2)c(=O)[nH]c1=O | 0 | 97 | – |

| SMILES | inhibition at 10 µM [1] [%] | Activity (CEM-SS [2]) [%] | also measured |
| --- | --- | --- | --- |
| Cc1cn([C@H]2C[C@H](n3cc(-c4ccc(-c5ccccc5)cc4)nn3)[C@@H](CO)O2)c(=O)[nH]c1=O | 91 | 88 | – |
| COc1ccc2cc(OCc3cn([C@H]4C[C@H](n5cc(C)c(=O)[nH]c5=O)O[C@@H]4CO)nn3)ccc2c1 | 0 | 100 | – |
| Cc1cn([C@H]2C[C@H](n3nncc3CO)[C@@H](CO)O2)c(=O)[nH]c1=O | 0 | 100 | – |
| Cc1cn([C@H]2C[C@H](n3nncc3COc3ccccc3)[C@@H](CO)O2)c(=O)[nH]c1=O | 51 | 100 | – |
| Cc1cn([C@H]2C[C@H](n3cc(-c4ccc5ccccc5c4)nn3)[C@@H](CO)O2)c(=O)[nH]c1=O | 33 | 98 | EC50 [6]: 2.1 µM; EC50 [7]: 7.2 µM; Ratio EC50 [8]: 0.3 |
| Cc1cn([C@H]2C[C@H](n3cc(COc4ccc5ccccc5c4)nn3)[C@@H](CO)O2)c(=O)[nH]c1=O | 0 | 100 | – |
| Cc1cn([C@H]2C[C@H](n3nncc3COc3cccc4ccccc34)[C@@H](CO)O2)c(=O)[nH]c1=O | 42 | 93 | Activity [3]: inactive |
| Cc1cn([C@H]2C[C@H](n3cc(-c4cc5ccccc5c5ccccc45)nn3)[C@@H](CO)O2)c(=O)[nH]c1=O | 42 | 100 | EC50 [6]: 1 µM; EC50 [7]: 4.7 µM; Ratio EC50 [8]: 0.2 |
| Cc1cn([C@H]2C[C@H](O)[C@@H](COP(=O)(O)OP(=O)(O)OP(=O)(O)O)O2)c(=O)[nH]c1=O | – | – | Activity [10]: Active |
| COc1ccc2cc(OCc3cnnn3[C@H]3C[C@H](n4cc(C)c(=O)[nH]c4=O)O[C@@H]3CO)ccc2c1 | 57 | 100 | Activity [3]: inactive |
| COc1ccc2cc(-c3cn([C@H]4C[C@H](n5cc(C)c(=O)[nH]c5=O)O[C@@H]4CO)nn3)ccc2c1 | 35 | 95 | – |
| COc1ccc2ccc(OCc3cn([C@H]4C[C@H](n5cc(C)c(=O)[nH]c5=O)O[C@@H]4CO)nn3)cc2c1 | 0 | 100 | – |
| Cc1cn([C@H]2C[C@H](n3nncc3-c3cc4ccccc4c4ccccc34)[C@@H](COP(=O)(O)OP(=O)(O)OP(=O)(O)O)O2)c(=O)[nH]c1=O | – | – | IC50 [11]: 11.8 µM |
| Cc1cn([C@H]2C[C@H](n3nncc3-c3ccc(Cl)c(Cl)c3)[C@@H](CO)O2)c(=O)[nH]c1=O | 31 | 100 | Activity [3]: inactive |
| COC(=O)C(Cc1ccc(OCc2cn([C@H]3C[C@H](n4cc(C)c(=O)[nH]c4=O)O[C@@H]3CO)nn2)cc1)NC(=O)OC(C)(C)C (stereo not given in full) | 0 | 99 | – |
| Cc1cn([C@H]2C[C@H](n3cc(-c4cccc5ccccc45)nn3)[C@@H](CO)O2)c(=O)[nH]c1=O | 1 | 100 | – |
| COc1ccc2ccc(OCc3cnnn3[C@H]3C[C@H](n4cc(C)c(=O)[nH]c4=O)O[C@@H]3CO)cc2c1 | 10 | 99 | – |
| Cc1cn([C@H]2C[C@H](n3nncc3-c3ccc(Cl)cc3)[C@@H](CO)O2)c(=O)[nH]c1=O | 23 | 100 | – |
| Cc1cn([C@H]2C[C@H](n3nncc3-c3ccc(-c4ccccc4)cc3)[C@@H](CO)O2)c(=O)[nH]c1=O | 63 | 80 | Activity [3]: inactive |
| Cc1cn([C@H]2C[C@H](n3cc(COc4cccc5ccccc45)nn3)[C@@H](CO)O2)c(=O)[nH]c1=O | 5 | 100 | – |
| Cc1cn([C@H]2C[C@H](n3nncc3C3CC3)[C@@H](CO)O2)c(=O)[nH]c1=O | 17 | 100 | – |
| Cc1cn([C@H]2C[C@H](n3cc(-c4ccnc5ccccc45)nn3)[C@@H](CO)O2)c(=O)[nH]c1=O | 44 | 100 | – |
